Measured values taken from ChEMBL document CHEMBL1124989, “8-Substituted 5-[(aminoalkyl)amino]-6H-v-triazolo[4,5,1-de]acridin-6-ones as potential antineoplastic agents. Synthesis and biological activity” (J Med Chem, 1990).
In brackets after ≈: the same amount, converted by molar mass.

Key:
HeLa = assay: In vitro cytotoxicity against HeLa S3 cell lines; type: functional, cell-based; details: Homo sapiens
P388 [1] = assay: In vivo antileukemic activity against P388 leukemia at dose 25 mp/kg administered intraperitoneally; type: functional, Mus musculus
Outline: (§1)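 BDF1 mice implanted ip with 10^6 P388 cells. Compound given ip as aqueous solution containing 3 equiv of L-lactic acid on days 1-5. Activity expressed as T/C (%); T/C ≥ 125% taken as statistically significant antileukemic activity.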

P388 [2] = assay: In vivo antileukemic activity against P388 leukemia at dose 12.5 mp/kg administered intraperitoneally; type: functional, Mus musculus
P388 [3] = assay: In vivo antileukemic activity against P388 leukemia at dose 100 mp/kg administered intraperitoneally; type: functional, Mus musculus; outline: as §1
P388 [4] = assay: In vivo antileukemic activity against P388 leukemia at dose 40 mp/kg administered intraperitoneally; type: functional, Mus musculus; outline: as §1
P388 [5] = assay: In vivo antileukemic activity against P388 leukemia at dose 25 mp/kg administered intraperitoneally (30 days survivors, 3/6)
P388 [6] = assay: In vivo antileukemic activity against P388 leukemia at dose 8 mp/kg administered intraperitoneally; type: functional, Mus musculus; outline: as §1
P388 [7] = assay: In vivo antileukemic activity against P388 leukemia at dose 25 mp/kg administered intraperitoneally (30 days survivors, 2/6)
P388 [8] = assay: In vivo antileukemic activity against P388 leukemia at dose 50 mp/kg administered intraperitoneally; type: functional, Mus musculus; outline: as §1
P388 [9] = assay: In vivo antileukemic activity against P388 leukemia at dose 12.5 mp/kg administered intraperitoneally (30 days survivors, 3/6); type: functional, Mus musculus

| SMILES | IC50 (HeLa) [mg/L] | further results |
| --- | --- | --- |
| CN(C)CCCNc1ccc2nnn3c4ccc([N+](=O)[O-])cc4c(=O)c1c23 | 0.12 (≈ 0.328 µM) | T/C (P388 [1]): 110% |
| CCN(CC)CCNc1ccc2nnn3c4ccc(Cl)cc4c(=O)c1c23 | 0.13 (≈ 0.351 µM) | T/C (P388 [2]): 111% |
| CN(C)CCNc1ccc2nnn3c4ccccc4c(=O)c1c23 | 0.21 (≈ 0.683 µM) | T/C (P388 [3]): 180% |
| CN(C)CCNc1ccc2nnn3c4ccc(Cl)cc4c(=O)c1c23 | 0.1 (≈ 0.293 µM) | T/C (P388 [1]): 110% |
| CCN(CC)CCNc1ccc2nnn3c4ccc(C)cc4c(=O)c1c23 | 0.21 (≈ 0.601 µM) | T/C (P388 [4]): 133% |
| CN(C)CCCNc1ccc2nnn3c4ccc(O)cc4c(=O)c1c23 | 0.08 (≈ 0.237 µM) | T/C (P388 [5]): 320% |
| CCN(CC)CCNc1ccc2nnn3c4ccc(O)cc4c(=O)c1c23 | 0.05 (≈ 0.142 µM) | T/C (P388 [6]): 190% |
| Cc1ccc2c(c1)c(=O)c1c(NCCNCCO)ccc3nnn2c31 | 0.24 (≈ 0.711 µM) |  |
| CCN(CC)CCNc1ccc2nnn3c4ccccc4c(=O)c1c23 | 0.42 (≈ 1.25 µM) | T/C (P388 [3]): 160% |
| O=c1c2cc([N+](=O)[O-])ccc2n2nnc3ccc(NCCNCCO)c1c32 | 0.12 (≈ 0.326 µM) | T/C (P388 [1]): 133% |
| COc1ccc2c(c1)c(=O)c1c(NCCN(C)C)ccc3nnn2c31 | 0.1 (≈ 0.296 µM) | T/C (P388 [1]): 110% |
| Cc1ccc2c(c1)c(=O)c1c(NCCN(C)C)ccc3nnn2c31 | 0.17 (≈ 0.529 µM) | T/C (P388 [3]): 130% |
| Cc1ccc2c(c1)c(=O)c1c(NCCCN(C)C)ccc3nnn2c31 | 0.15 (≈ 0.447 µM) |  |
| CN(C)CCNc1ccc2nnn3c4ccc(O)cc4c(=O)c1c23 | 0.1 (≈ 0.309 µM) | T/C (P388 [7]): 260% |
| CN(C)CCCNc1ccc2nnn3c4ccccc4c(=O)c1c23 | 0.28 (≈ 0.871 µM) | T/C (P388 [3]): 133% |
| CCN(CC)CCNc1ccc2nnn3c4ccc([N+](=O)[O-])cc4c(=O)c1c23 | 0.12 (≈ 0.315 µM) | T/C (P388 [2]): 122% |
| CN(C)CCNc1ccc2nnn3c4ccc([N+](=O)[O-])cc4c(=O)c1c23 | 0.11 (≈ 0.312 µM) | T/C (P388 [1]): 130% |
| O=c1c2ccccc2n2nnc3ccc(NCCNCCO)c1c32 | 0.29 (≈ 0.897 µM) | T/C (P388 [8]): 133% |
| O=c1c2cc(Cl)ccc2n2nnc3ccc(NCCNCCO)c1c32 | 0.16 (≈ 0.447 µM) | T/C (P388 [1]): 133% |
| COc1ccc2c(c1)c(=O)c1c(NCCCN(C)C)ccc3nnn2c31 | 0.17 (≈ 0.484 µM) |  |
| COc1ccc2c(c1)c(=O)c1c(NCCNCCO)ccc3nnn2c31 | 0.09 (≈ 0.255 µM) | T/C (P388 [2]): 120% |
| CCN(CC)CCNc1ccc2nnn3c4ccc(OC)cc4c(=O)c1c23 | 0.16 (≈ 0.438 µM) | T/C (P388 [2]): 120% |
| CN(C)CCCNc1ccc2nnn3c4ccc(Cl)cc4c(=O)c1c23 | 0.13 (≈ 0.365 µM) | T/C (P388 [8]): 111% |
| O=c1c2cc(O)ccc2n2nnc3ccc(NCCNCCO)c1c32 | 0.12 (≈ 0.354 µM) | T/C (P388 [2]): 210% |
| O=C1c2ccccc2C(=O)c2c(NCCNCCO)ccc(NCCNCCO)c21 [AMETANTRONE] | 0.17 (≈ 0.412 µM) | T/C (P388 [9]): 300% |
